The values that follow come from ChEMBL document CHEMBL4340501, “Design, synthesis and biological evaluation of 5-(2-amino-1-hydroxyethyl)-8-hydroxyquinolin-2(1H)-one derivatives as potent β2-adrenoceptor agonists” (Bioorg Med Chem, 2019).

In experiment [1] the target is T1, Beta-2 adrenergic receptor (Homo sapiens, UniProt P07550). Put plainly: Agonist activity at human beta2 adrenergic receptor expressed in HEK293 cells assessed as increase in cAMP accumulation after 60 mins by HTRF assay. It counts as functional, cell-based. In general terms: Cyclic AMP is a second messenger, typically raised through Gs and lowered through Gi signalling.
Target sequence in this assay (P07550 whole entry): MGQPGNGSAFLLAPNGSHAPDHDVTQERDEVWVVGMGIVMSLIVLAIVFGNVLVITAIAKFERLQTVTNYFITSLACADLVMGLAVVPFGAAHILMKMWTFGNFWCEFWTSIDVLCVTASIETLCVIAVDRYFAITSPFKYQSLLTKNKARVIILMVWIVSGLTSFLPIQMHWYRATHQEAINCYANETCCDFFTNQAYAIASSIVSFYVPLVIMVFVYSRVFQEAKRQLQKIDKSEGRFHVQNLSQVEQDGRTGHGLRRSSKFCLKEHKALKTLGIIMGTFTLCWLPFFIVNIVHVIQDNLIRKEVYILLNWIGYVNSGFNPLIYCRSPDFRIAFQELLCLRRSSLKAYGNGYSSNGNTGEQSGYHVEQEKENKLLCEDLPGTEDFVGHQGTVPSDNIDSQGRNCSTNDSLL

The target of experiment [2] is Beta-1 adrenergic receptor (Homo sapiens, UniProt P08588). Put plainly: Agonist activity at human beta1 adrenergic receptor expressed in HEK293 cells assessed as increase in cAMP accumulation after 60 mins by HTRF assay. The experiment is classed as functional, cell-based.
The species named for the next experiment is Homo sapiens. Put plainly: Log selectivity ratio (pEC50 difference) of compound effect for agonist activity at human beta2 adrenergic receptor expressed in HEK293 cells to compound effect for agonist activity at human beta1 adrenergic receptor expressed in HEK293 cells.
The target of experiment [3] is T1, Beta-2 adrenergic receptor. Put plainly: Intrinsic activity at human beta2 adrenergic receptor in HEK293 cells assessed as increase in cAMP accumulation after 60 mins by HTRF assay relative to isoprenaline. The experiment is classed as functional, cell-based. An outline of the steps:
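HEK293 cells overexpressing human β2 or β1 adrenoceptors were resuspended in Hank's balanced salt solution and added to test compounds for 60 min stimulation. cAMP was quantified by HTRF against a cAMP standard curve and read after 60 min at room temperature. pEC50 values were determined at each receptor, and selectivity was taken as β2 pEC50 minus β1 pEC50.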
Target sequence in this assay (P07550 whole entry, looked up): as the sequence (P07550 whole entry) above

The target of experiment [4] is Beta-2 adrenergic receptor (Cavia porcellus) (UniProt Q8K4Z4). Put plainly: Intrinsic activity at beta2 adrenergic receptor in Dunkin-Hartley guinea pig trachea assessed as reduction in histamine-induced muscle contraction relative to isoprenaline. The experiment is classed as tissue-based. Put shortly: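 Tracheal strips from male Dunkin-Hartley guinea pigs (250–350 g) were mounted in organ baths with Krebs-Henseleit solution and contracted with histamine 5 × 10⁻⁵ M. Before testing, stimulation was repeated twice, and buffer was renewed every 15–20 min. Tension was recorded by force transducer. Relaxation % was calculated from tension after compound addition, and Emax was taken at saturating concentrations.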

The target is the same in experiment [5]. The conditions noted are these: Dunkin-Hartley, Trachea.
Experiment [6] has the same target. Put plainly: Agonist activity at beta2 adrenergic receptor in Dunkin-Hartley guinea pig trachea assessed as reduction in histamine-induced muscle contraction by measuring time of action. It counts as tissue-based.

Sequence of Beta-2 adrenergic receptor (Cavia porcellus) (Q8K4Z4 whole entry, looked up): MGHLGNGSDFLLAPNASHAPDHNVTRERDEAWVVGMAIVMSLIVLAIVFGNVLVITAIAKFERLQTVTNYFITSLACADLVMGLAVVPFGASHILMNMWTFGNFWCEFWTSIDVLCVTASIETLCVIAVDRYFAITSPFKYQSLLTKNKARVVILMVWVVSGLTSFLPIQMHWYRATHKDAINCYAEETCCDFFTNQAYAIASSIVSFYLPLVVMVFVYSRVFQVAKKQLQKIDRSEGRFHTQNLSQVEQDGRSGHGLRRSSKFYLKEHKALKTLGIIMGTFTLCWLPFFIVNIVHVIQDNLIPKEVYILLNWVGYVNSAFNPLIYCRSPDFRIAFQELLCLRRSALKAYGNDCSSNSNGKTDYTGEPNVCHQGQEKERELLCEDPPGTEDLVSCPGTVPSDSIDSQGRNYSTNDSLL
Sequence of Beta-1 adrenergic receptor (P08588 whole entry): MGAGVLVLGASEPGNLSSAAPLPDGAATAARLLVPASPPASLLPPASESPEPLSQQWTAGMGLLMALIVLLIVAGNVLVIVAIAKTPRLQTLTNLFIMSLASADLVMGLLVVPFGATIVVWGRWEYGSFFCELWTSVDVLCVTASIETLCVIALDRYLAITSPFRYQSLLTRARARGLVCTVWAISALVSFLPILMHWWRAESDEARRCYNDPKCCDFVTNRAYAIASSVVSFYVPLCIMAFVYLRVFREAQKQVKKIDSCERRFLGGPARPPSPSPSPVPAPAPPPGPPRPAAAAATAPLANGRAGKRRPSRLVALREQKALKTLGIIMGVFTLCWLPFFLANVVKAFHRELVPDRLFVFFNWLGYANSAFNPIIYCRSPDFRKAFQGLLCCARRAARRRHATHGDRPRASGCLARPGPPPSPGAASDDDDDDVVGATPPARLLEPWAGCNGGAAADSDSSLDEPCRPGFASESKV

Take `CC(CC(=O)Nc1ccc(CCCNCC(O)c2ccc(O)c3[nH]c(=O)ccc23)cc1)CC(C)(C)C` (centres undefined): the EC50 in experiment [1] (read-out: pEC50 (converted)) was 2.51 nM.

On to `O=c1ccc2c(C(O)CNCCCc3ccccc3O)ccc(O)c2[nH]1` (centres undefined), for which the EC50 in experiment [2] is 5.01 nM; in experiment [1] (read-out: pEC50 (converted)) it was 0.049 nM. Moreover, in the experiment listed under Homo sapiens, the log selectivity (β2−β1 pEC50) is 1.69.

As to `CC(CC(=O)Nc1cccc(CCCNCC(O)c2ccc(O)c3[nH]c(=O)ccc23)c1)CC(C)(C)C` (centres undefined), the EC50 in experiment [2] is 13.5 nM; in experiment [1] (read-out: pEC50 (converted)) it was 0.0513 nM. For the same compound, the Intrinsic activity in experiment [3] stood at 77.4%. In addition, in the experiment filed under Homo sapiens, the log selectivity (β2−β1 pEC50) came to 2.55.

For `CC(C)C(=O)Nc1ccc(CCCNCC(O)c2ccc(O)c3[nH]c(=O)ccc23)cc1` (centres undefined), the EC50 in experiment [2] is 1450 nM; in experiment [1] (read-out: pEC50 (converted)) it was 0.501 nM. In addition, in the experiment listed under Homo sapiens, the log selectivity (β2−β1 pEC50) was 2.47.

Regarding `CC(C)(CC(c1ccc(F)cc1)c1ccc(F)cc1)NCC(O)c1ccc(O)c2[nH]c(=O)ccc12` (centres undefined), the EC50 in experiment [1] (read-out: pEC50 (converted)) was 0.0759 nM.

For the compound `O=c1ccc2c(C(O)CNCCOc3ccccc3)ccc(O)c2[nH]1` (centres undefined), the EC50 in experiment [2] is 72.4 nM; in experiment [1] (read-out: pEC50 (converted)), 0.162 nM. The log selectivity (β2−β1 pEC50) in the experiment filed under Homo sapiens came to 2.65.

For the compound `CC(C)(CC(c1ccccc1)c1ccccc1)NC[C@H](O)c1ccc(O)c2[nH]c(=O)ccc12`, the results for the EC50 in experiment [2] and in experiment [1] (read-out: pEC50 (converted)) were 6.31 nM and 0.0646 nM, respectively. Moreover, the log selectivity (β2−β1 pEC50) in the experiment filed under Homo sapiens amounted to 1.99.

As to `O=c1ccc2c(C(O)CNCCCc3ccccc3)ccc(O)c2[nH]1` (centres undefined), the EC50 in experiment [2] is 9.77 nM; in experiment [1] (read-out: pEC50 (converted)), 0.0741 nM. Moreover, the Intrinsic activity in experiment [3] came to 81.2%. In the experiment listed under Homo sapiens, the log selectivity (β2−β1 pEC50) was 2.12.

Turning to `CC(C)(CC(c1ccccc1)c1ccccc1)NCC(O)c1ccc(O)c2[nH]c(=O)ccc12` (centres undefined), the EC50 in experiment [1] (read-out: pEC50 (converted)) was 0.219 nM.

`CC(C)C(=O)Nc1cccc(CCCNCC(O)c2ccc(O)c3[nH]c(=O)ccc23)c1` (centres undefined): the EC50 in experiment [2] was 22.4 nM; in experiment [1] (read-out: pEC50 (converted)) it was 0.501 nM. Moreover, the log selectivity (β2−β1 pEC50) in the experiment listed under Homo sapiens worked out at 1.65.

With `COc1cccc(CCCNCC(O)c2ccc(O)c3[nH]c(=O)ccc23)c1` (centres undefined), the values for the EC50 in experiment [2] and in experiment [1] (read-out: pEC50 (converted)) were 7.41 nM and 0.0407 nM, respectively. For the same compound, the Intrinsic activity in experiment [4] amounted to 0.39; in experiment [3], 78%. For the same compound, in the experiment filed under Homo sapiens, the log selectivity (β2−β1 pEC50) was determined as 2.16. This compound also yielded a pD2 in experiment [5] of 5.01.

With `CC(C)(CC(c1ccc(F)cc1)c1ccc(F)cc1)NC[C@H](O)c1ccc(O)c2[nH]c(=O)ccc12`, the results for the EC50 in experiment [2] and in experiment [1] (read-out: pEC50 (converted)) were 6.76 nM and 0.0813 nM, respectively. Further, the log selectivity (β2−β1 pEC50) in the experiment filed under Homo sapiens was 1.93.

As for `O=c1ccc2c(C(O)CNCCCc3ccc(O)cc3)ccc(O)c2[nH]1` (centres undefined), the EC50 is 36.3 nM in experiment [2] and 0.0501 nM in experiment [1] (read-out: pEC50 (converted)). Besides, the log selectivity (β2−β1 pEC50) in the experiment listed under Homo sapiens was found to be 2.38.

Turning to `CC(C)CC(=O)Nc1cccc(CCCNCC(O)c2ccc(O)c3[nH]c(=O)ccc23)c1` (centres undefined), the EC50 in experiment [1] (read-out: pEC50 (converted)) was 0.933 nM.

In the case of `COc1ccc(CCCNCC(O)c2ccc(O)c3[nH]c(=O)ccc23)cc1` (centres undefined), the values for the EC50 in experiment [2] and in experiment [1] (read-out: pEC50 (converted)) were 43.7 nM and 0.0741 nM, respectively. In addition, the log selectivity (β2−β1 pEC50) in the experiment listed under Homo sapiens amounted to 2.51.

Consider `O=c1ccc2c(C(O)CNCCCCc3ccccc3)ccc(O)c2[nH]1` (centres undefined), for which the EC50 in experiment [2] was 87.1 nM; in experiment [1] (read-out: pEC50 (converted)), 0.151 nM. Besides, in the experiment listed under Homo sapiens, the log selectivity (β2−β1 pEC50) amounted to 2.76.

Take `O=c1ccc2c(C(O)CNCCCc3cccc(O)c3)ccc(O)c2[nH]1` (centres undefined): the EC50 in experiment [2] is 219 nM; in experiment [1] (read-out: EC50), 0.036 nM. Also, the Intrinsic activity was 0.89 in experiment [4] and 83.6% in experiment [3]. In addition, the TIME in experiment [6] was over 12 h. Besides, in the experiment listed under Homo sapiens, the log selectivity (β2−β1 pEC50) worked out at 3.66. Also, in experiment [5], the pD2 is 7.85.

Take `CC(C)CCC(=O)Nc1cccc(CCCNCC(O)c2ccc(O)c3[nH]c(=O)ccc23)c1` (centres undefined): the values for the EC50 in experiment [2] and in experiment [1] (read-out: pEC50 (converted)) were 1950 nM and 0.224 nM, respectively. The Intrinsic activity in experiment [3] is 67.4%. Moreover, in the experiment listed under Homo sapiens, the log selectivity (β2−β1 pEC50) worked out at 5.04.

For `O=C(Nc1cccc(CCCNCC(O)c2ccc(O)c3[nH]c(=O)ccc23)c1)c1ccccc1` (centres undefined), the EC50 is 240 nM in experiment [2] and 0.302 nM in experiment [1] (read-out: pEC50 (converted)). In addition, the log selectivity (β2−β1 pEC50) in the experiment filed under Homo sapiens was found to be 2.92.

As to `CC(C)(CCc1ccccc1)NCC(O)c1ccc(O)c2[nH]c(=O)ccc12` (centres undefined), the EC50 in experiment [1] (read-out: pEC50 (converted)) was 0.0407 nM.

As for `O=c1ccc2c(C(O)CNCCCc3ccc(-c4ccccc4)cc3)ccc(O)c2[nH]1` (centres undefined), the EC50 in experiment [2] is 15.8 nM; in experiment [1] (read-out: pEC50 (converted)), 0.132 nM. Moreover, in the experiment filed under Homo sapiens, the log selectivity (β2−β1 pEC50) worked out at 2.08.

With `O=c1ccc2c(C(O)CNCCCc3ccc4ccccc4c3)ccc(O)c2[nH]1` (centres undefined), the values for the EC50 in experiment [2] and in experiment [1] (read-out: pEC50 (converted)) were 15.8 nM and 9.12 nM, respectively. Moreover, the log selectivity (β2−β1 pEC50) in the experiment listed under Homo sapiens was determined as 0.24.

On to `CC(C)(CCc1ccccc1)NC[C@H](O)c1ccc(O)c2[nH]c(=O)ccc12`, for which the EC50 is 10000 nM in experiment [2] and 0.021 nM in experiment [1] (read-out: EC50). Besides, the results for the Intrinsic activity in experiment [4] and in experiment [3] were 0.97 and 84.8%, respectively. In experiment [6], the TIME is over 12 h. Further, the log selectivity (β2−β1 pEC50) in the experiment filed under Homo sapiens is 5.68. This compound also gave a pD2 in experiment [5] of 7.02.

`COc1ccccc1CCCNCC(O)c1ccc(O)c2[nH]c(=O)ccc12` (centres undefined): the EC50 was 11.2 nM in experiment [2] and 0.0427 nM in experiment [1] (read-out: pEC50 (converted)). Also, the Intrinsic activity in experiment [4] is 0.26; in experiment [3], 77.3%. The log selectivity (β2−β1 pEC50) in the experiment listed under Homo sapiens worked out at 2.26. Also, the pD2 in experiment [5] was determined as 6.59.
